Laboratory results taken from ChEMBL document CHEMBL1142706, “Synthesis and evaluation of (pyridylmethylene)tetrahydronaphthalenes/-indanes and structurally modified derivatives: potent and selective inhibitors of aldosterone synthase” (J Med Chem, 2005).
pIC50: −log10 of the molar value.

Columns and labels:
[1] = target: T1, Cytochrome P450 11B1, mitochondrial (Homo sapiens, UniProt P15538); assay: (§1) In vitro inhibitory concentration against human CYP11B1 expressed in V79 MZh hamster fibroblasts incubated with 100 nM of substrate deoxy-corticosterone in presence of the compound
T1 sequence (P15538 whole entry): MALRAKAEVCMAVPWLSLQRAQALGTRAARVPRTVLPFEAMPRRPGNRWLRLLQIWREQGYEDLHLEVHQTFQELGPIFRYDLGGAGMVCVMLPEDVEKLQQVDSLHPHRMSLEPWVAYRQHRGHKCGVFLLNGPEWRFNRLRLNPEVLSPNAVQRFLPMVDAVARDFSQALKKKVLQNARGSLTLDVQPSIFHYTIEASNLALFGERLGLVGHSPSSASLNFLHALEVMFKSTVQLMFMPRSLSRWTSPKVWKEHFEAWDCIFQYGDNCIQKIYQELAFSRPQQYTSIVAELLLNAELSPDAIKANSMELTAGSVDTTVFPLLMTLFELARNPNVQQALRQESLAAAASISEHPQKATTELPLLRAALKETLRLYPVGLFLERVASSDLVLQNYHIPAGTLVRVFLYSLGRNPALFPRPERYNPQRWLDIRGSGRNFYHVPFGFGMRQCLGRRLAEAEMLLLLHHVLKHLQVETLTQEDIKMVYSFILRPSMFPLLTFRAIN

Aromatase = target: T2, Aromatase (Homo sapiens, UniProt P11511); assay: In vitro inhibitory concentration against human placental CYP19 incubated with 500 nM of substrate androstenedione in presence of the compound
T2 sequence (P11511 whole entry): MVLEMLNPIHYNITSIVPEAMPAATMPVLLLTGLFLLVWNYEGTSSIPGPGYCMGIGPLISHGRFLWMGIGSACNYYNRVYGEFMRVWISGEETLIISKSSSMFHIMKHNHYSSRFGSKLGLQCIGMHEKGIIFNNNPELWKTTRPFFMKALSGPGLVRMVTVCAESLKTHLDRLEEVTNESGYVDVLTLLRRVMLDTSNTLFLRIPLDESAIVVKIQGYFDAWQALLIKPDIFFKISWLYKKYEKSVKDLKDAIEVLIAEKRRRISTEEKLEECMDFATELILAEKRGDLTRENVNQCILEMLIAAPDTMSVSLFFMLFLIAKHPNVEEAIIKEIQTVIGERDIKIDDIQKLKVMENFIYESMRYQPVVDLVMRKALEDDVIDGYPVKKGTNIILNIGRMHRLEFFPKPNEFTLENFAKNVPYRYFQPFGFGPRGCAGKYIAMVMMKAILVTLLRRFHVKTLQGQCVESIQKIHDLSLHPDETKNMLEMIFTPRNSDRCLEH

[2] = target: T3, Cytochrome P450 11B2, mitochondrial (Homo sapiens, UniProt P19099); assay: In vitro inhibitory concentration against human CYP11B2 expressed in V79MZh hamster fibroblasts incubated with 100 nM of substrate deoxy-corticosterone in presence of the compound
T3 sequence (P19099 whole entry): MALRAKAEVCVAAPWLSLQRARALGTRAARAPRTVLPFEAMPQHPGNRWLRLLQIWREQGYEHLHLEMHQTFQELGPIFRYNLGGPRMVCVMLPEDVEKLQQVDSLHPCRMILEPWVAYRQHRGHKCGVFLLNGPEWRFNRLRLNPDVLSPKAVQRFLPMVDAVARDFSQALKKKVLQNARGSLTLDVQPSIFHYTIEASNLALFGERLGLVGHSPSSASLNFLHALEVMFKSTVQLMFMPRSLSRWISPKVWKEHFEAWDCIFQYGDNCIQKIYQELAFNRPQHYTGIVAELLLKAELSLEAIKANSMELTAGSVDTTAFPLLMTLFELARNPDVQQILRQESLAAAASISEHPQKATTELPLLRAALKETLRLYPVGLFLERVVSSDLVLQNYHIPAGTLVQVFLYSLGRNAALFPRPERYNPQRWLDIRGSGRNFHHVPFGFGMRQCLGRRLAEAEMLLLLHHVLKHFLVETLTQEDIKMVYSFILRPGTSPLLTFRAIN
How it was run: (§2)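 Intact V79 MZh hamster fibroblasts expressing human CYP11B1 or CYP11B2, incubated with [4-14C]-11-deoxycorticosterone (100 nM) and inhibitor at no fewer than three concentrations to give IC50. Stopped with ethyl acetate, shaken, centrifuged (10 000g, 2 min); steroids in organic phase analysed by HPTLC/phosphoimager. Mean of four determinations, standard deviation less than 5%.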

Homo sapiens = species on record: Homo sapiens; assay: In vitro IC50 ratio against human CYP11B1 to that of human CYP11B2
How it was run: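 IC50 ratio from V79 MZh hamster fibroblasts expressing human CYP11B1 or CYP11B2, each incubated with [4-14C]-11-deoxycorticosterone (100 nM) and inhibitor at no fewer than three concentrations; steroids extracted into ethyl acetate and quantified by HPTLC with phosphoimaging.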

CYP17 = target: T4, CYP17 (Homo sapiens, UniProt P05093); assay: In vitro inhibition of human CYP17 expressed in Escherichia coli incubated with 2.5 uM of substrate progesterone in presence of 2.5 uM of compound; conditions: probe progesterone
T4 sequence (P05093 whole entry): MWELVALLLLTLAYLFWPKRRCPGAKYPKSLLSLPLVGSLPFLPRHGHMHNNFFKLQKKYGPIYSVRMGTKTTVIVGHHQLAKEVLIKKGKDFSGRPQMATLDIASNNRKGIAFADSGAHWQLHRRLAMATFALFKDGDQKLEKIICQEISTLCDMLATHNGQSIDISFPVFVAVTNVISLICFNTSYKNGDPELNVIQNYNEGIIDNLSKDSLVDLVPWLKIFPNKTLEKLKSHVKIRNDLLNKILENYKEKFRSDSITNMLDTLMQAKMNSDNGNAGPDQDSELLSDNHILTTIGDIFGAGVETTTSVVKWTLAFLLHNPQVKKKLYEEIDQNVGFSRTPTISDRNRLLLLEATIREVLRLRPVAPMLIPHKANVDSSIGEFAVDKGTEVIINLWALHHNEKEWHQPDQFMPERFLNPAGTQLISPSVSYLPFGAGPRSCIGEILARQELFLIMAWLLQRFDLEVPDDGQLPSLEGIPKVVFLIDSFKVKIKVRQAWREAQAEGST

[3] = target: T3, Cytochrome P450 11B2, mitochondrial; assay: In vitro inhibitory concentration against human CYP11B2 expressed in V79 MZh hamster fibroblasts incubated with 100 nM of substrate deoxy-corticosterone in presence of the compound; how it was run: as §2
[4] = target: T3, Cytochrome P450 11B2, mitochondrial; assay: In vitro inhibition of human CYP11B2 expressed in Schizosaccharomyces pombe incubated with 100 nM of substrate deoxy-corticosterone in presence of 500 nM of compound
CYP11B2 (Homo sapiens) = assay: In vitro inhibitory concentration against human CYP11B2 expressed in V79 MZh hamster fibroblasts incubated with 100 nM of substrate deoxy-corticosterone in presence of the compound; conditions: V79 MZh hamster fibroblasts expressing human CYP11B2, probe deoxy-corticosterone
CYP11B1 = target: T5, CYP11B1 (Homo sapiens, UniProt P15538); assay: as §1; conditions: human, V79 MZh hamster fibroblasts expressing human CYP11B1, probe deoxy-corticosterone
T5 sequence (P15538 whole entry): T1 sequence (P15538 whole entry)

SMILES	pIC50 [1]	pIC50 (Aromatase)	pIC50 [2]	Selectivity ratio (Homo sapiens)	inhibition at 2.5 µM (CYP17)	pIC50 [3]	inhibition at 0.5 µM [4]	pIC50 (CYP11B2 (Homo sapiens))	pIC50 (CYP11B1)
Brc1ccc2c(c1)CC/C2=C\c1ccncc1	5.58	< 4.44	7.62	0.4	–	–	–	–	–
C(=C1/CCc2ccccc21)/c1cccnc1	–	–	–	80.7	14%	7.96	–	–	–
CC1C/C(=C/c2cccnc2)c2ccccc21 (configuration not stated)	–	5.55	–	–	–	7.39	15%	–	–
Brc1ccc2c(c1)CC/C2=C/c1ccncc1	6.32	5.47	7.25	1.8	–	–	40%	–	–
Fc1ccc2c(c1)CC/C2=C\c1ccncc1	5.96	–	7.82	0.3	–	–	–	–	–
C(=C1/CCCc2ccccc21)/c1ccncc1	6.84	6.19	7.82	2	–	–	54%	–	–
C(=C1\CCc2ccccc21)/c1ccncc1	6.03	–	7.74	1.4	–	–	–	–	–
Fc1ccc2c(c1)CC/C2=C/c1ccncc1	7.47	–	7.54	7.6	–	–	–	–	–
C/C(=C1/CCc2cc(F)ccc21)c1cccnc1	7.02	–	–	1.7	–	–	67%	–	–
C(=C1\CCc2ccccc21)/c1cccnc1	7.06	5.45	7.04	0.9	33%	–	83%	–	–
Fc1ccc2c(c1)CC/C2=C/c1cccc2cnccc12	–	–	7.19	14.4	–	–	–	7.59	–
Fc1ccc2c(c1)CC/C2=C\c1cccc2cnccc12	–	–	7.24	19.5	–	–	–	–	7.24
Fc1ccc2c(c1)CC/C2=C\c1cncnc1	–	–	7.57	118	–	–	–	–	5.50
